E coli WT exp: growth inhibitors of E. coli BW25113 wild type; OD600 absorbance; growth inhibition, % at 100 µM; 0.15% of 98,000 active;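 active = growth inhibition above about 50% at one test dose, limit read from the data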;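 also: growth measured after 20 h incubation at 37 °C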
Ecoli tolC: blocks growth of E. coli BW25113 tolC mutant | OD615 | growth inhibition, % at 10 µM (by protocol) | 2.2% of 65,000 active | AID 573;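 active = growth inhibition at or above a cutoff equal to the mean over every tested compound plus 3 SD, cut at about 60% in these data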;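 also: growth measured after 20 h incubation at 37 °C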
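signal = optical density read at 615 nm | test system = E. coli ΔtolC::kan strain BW25113 | timing = 20 h compound exposure of bacteria at 37 °C | buffer or medium = LB medium plus 50 µg/mL kanamycin | compound dosing = 10 µM final, single dose | evaluation = % inhibition of E. coli growth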
CYP2C19 inh: blocks human cytochrome P450 2C19; inhibition, % at 5 µM; CYP2C19 Supersomes, luciferin-H EGE luminescence, 30 min; 21% of 96,000 active; AID 778;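 active = CYP2C19 inhibition above a set limit at 5 µM in the primary screen, cut at about 50% in these data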
Target sequence (P33261 whole entry, looked up): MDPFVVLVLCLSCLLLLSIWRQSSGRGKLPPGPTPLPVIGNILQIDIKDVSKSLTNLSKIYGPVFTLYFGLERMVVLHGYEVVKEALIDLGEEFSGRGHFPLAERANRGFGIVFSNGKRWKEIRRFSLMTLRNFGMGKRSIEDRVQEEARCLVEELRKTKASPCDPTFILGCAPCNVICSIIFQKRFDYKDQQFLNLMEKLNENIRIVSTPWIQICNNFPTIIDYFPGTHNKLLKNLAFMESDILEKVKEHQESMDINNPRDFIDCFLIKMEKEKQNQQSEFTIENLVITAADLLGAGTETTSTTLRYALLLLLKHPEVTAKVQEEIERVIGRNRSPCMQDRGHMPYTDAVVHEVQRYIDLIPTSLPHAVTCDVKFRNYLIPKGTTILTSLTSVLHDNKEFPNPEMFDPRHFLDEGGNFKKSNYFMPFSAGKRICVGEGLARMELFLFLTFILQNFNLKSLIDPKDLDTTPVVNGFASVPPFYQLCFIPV
CYP2C19 activ: activators of human cytochrome P450 2C19. P33261. recombinant CYP2C19, luciferin-H EGE luminescence; active compounds read high; 0 = fully inhibited enzyme, 1 = untreated enzyme. activation factor at 5 µM. 96,000 tested, under 10 active;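 active = activation factor of at least 2 at 5 µM in the primary screen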
CYP2C9 inh: blocks human cytochrome P450 2C9. AID 777. P11712. inhibition, % at 5 µM. CYP2C9 Supersomes, luciferin-H conversion, luminescence. 20% of 96,000 active;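 active = blocking of liver enzyme CYP2C9 beyond about 50% at 5 µM, limit read from the data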
CYP2C9 act: increases human cytochrome P450 2C9 activity; P11712; recombinant CYP2C9, luciferin-H conversion, luminescence; active compounds read high; factor 1 = untreated enzyme, 0 = blocked; activation factor at 5 µM; 1.4% of 96,000 active;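 active = activation factor of 2 or more for CYP2C9 at a 5 µM dose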
Of the large screens only hits and unclear results are named; the others gave an inactive call. Compounds with a hit are over-represented: about 29% of the library has one in this group of screens.

Cn1c(SCc2ccc(F)cc2)nnc1-c1ccccn1	CYP2C19 inh 88
c1coc(-c2nc(-c3ccco3)c(-c3ccco3)nc2-c2ccco2)c1	none
Cc1ccc(S(=O)(=O)NC(=O)NCCCCNC(=O)NS(=O)(=O)c2ccc(C)cc2)cc1	none (no result: Ecoli tolC)
COCC(C)NCc1ccc(C)cc1C (stereo not drawn)	none
COc1ccccc1C(=O)Nn1cnc2ccccc2c1=O	none
Cc1ccc(CCNC(=O)C2CCC(=O)N2C2CCCC2)cc1 (stereo not drawn)	none
CC(=O)c1c(C)oc(C)c1CSCc1ccc(C(=O)O)o1	none
O=C(NCc1ccccc1)c1n[nH]nc1-c1ccccc1O	CYP2C19 inh 73, CYP2C9 inh 52 (no result: E coli WT exp)
C=CCNC(=O)CC(=O)N/N=C/c1ccccc1F	CYP2C9 inh 89 (no result: Ecoli tolC)
c1ccc(CCNc2ncnc3c2cnn3-c2ccccc2)cc1	Ecoli tolC 73 (no result: E coli WT exp, CYP2C19 inh, CYP2C19 activ, CYP2C9 inh, CYP2C9 act)
CON(c1nc(Cl)nc(N(C)C)n1)S(=O)(=O)c1ccccc1Cl	CYP2C19 inh 69 (no result: Ecoli tolC)
O=C(N/N=C/c1ccc(OCCCF)cc1)c1cc(OCC(F)(F)F)ccc1OCC(F)(F)F	none (no result: Ecoli tolC)
CC(=O)N1CCc2cc(S(=O)(=O)NCCC(=O)NCCc3ccc(C)cc3)ccc21	CYP2C9 inh 58.8
O=C(Nc1c2c(nn1-c1ccc(F)cc1)CS(=O)(=O)C2)C12CC3CC(CC(C3)C1)C2	none
COCCCNc1oc(-c2ccccc2OC)nc1C#N	none
CC(=O)Nc1ccc(S(=O)(=O)Nc2ccc(NC(=O)c3ccco3)cc2)cc1	none
O=C(CCSc1ccc(Cl)cc1)N1CCN(c2ncccn2)CC1	CYP2C9 inh 65
COCCn1ccc(O)c(Cc2ccccc2)c1=O	none (no result: Ecoli tolC)
O=c1c(-c2nnc(SCc3ccc(Cl)c(Cl)c3)o2)cccn1Cc1ccccc1	CYP2C19 inh 84.5, CYP2C9 inh 55.5 (no result: Ecoli tolC)
CCN(Cc1ccccc1)C(c1ccccn1)c1nnnn1C(C)(C)CC (stereo not drawn)	CYP2C19 inh 86, CYP2C9 inh 71
CC1CCCCN1C(=O)CSc1nnc(-c2c[nH]c3ccccc23)o1 (stereo not drawn)	CYP2C19 inh 78.6
C=CCOc1ccc(CNC(C)(C)CO)cc1OCC	none (no result: Ecoli tolC)
COC(=O)c1cccc(NC(=O)Cn2cnc3c2c(=O)n(C)c(=O)n3C)c1	CYP2C9 inh 61 (no result: E coli WT exp)
CN(C)c1ccc(/C=C(\C#N)C(=O)Nc2nc3c(s2)CCN(Cc2ccccc2)C3)cc1	none (no result: Ecoli tolC)
CC(O)c1nc2ccccc2n1Cc1nnc(-c2ccc(Cl)cc2)o1 (stereo not drawn)	CYP2C19 inh 66
O=C(CSc1nnc(CNC(=O)c2c(F)cccc2Cl)o1)c1ccccc1	none (no result: CYP2C19 inh, CYP2C19 activ, CYP2C9 inh, CYP2C9 act)
O=c1oc2ccccc2c(Nc2ccc(O)cc2)c1[N+](=O)[O-]	none (no result: Ecoli tolC)
O=C(Nc1ccccc1)c1cccc(N2CCCC2=O)c1	none
CCC(=O)NC(C)C(c1cccs1)N1CCN(Cc2ccccc2)CC1 (stereo not drawn)	none (no result: Ecoli tolC)
COC(=O)c1sc(N)c(C(=O)OC)c1COC(=O)C1CC(=O)N(Cc2ccco2)C1 (stereo not drawn)	CYP2C19 inh 79.4, CYP2C9 inh 91.1
Cc1oc(-c2ccccc2F)nc1CS(=O)(=O)CC(=O)NCCN(C)C1CCCCC1	none
N=c1sccn1CC(=O)NCCc1ccc(Cl)cc1	none
O=C(CCNc1ccccc1)c1ccc2c(c1)OCO2	CYP2C19 inh 63
COc1ccccc1N1CCN(C(=O)c2cc(-c3cccc(Cl)c3)on2)CC1	Ecoli tolC 69
CC(=O)C1=C(c2ccccc2)NC(=O)NC1c1ccccc1OCC(=O)NCc1ccccc1 (stereo not drawn)	CYP2C19 inh 90, CYP2C9 inh 95 (no result: Ecoli tolC)
CC(C)(NO)/C(=N/O)c1ccc(Br)cc1	CYP2C19 inh 64
Cc1cc(=S)n(-c2ccccc2)n1C	none
O=C(NCc1ccco1)c1ccccc1Nc1ccc(F)cc1	CYP2C19 inh 89, CYP2C9 inh 67
Cn1cccc1Cc1nnc(SCC(=O)Nc2cccc(F)c2)n1-c1ccc(F)cc1	none
CCOc1ccc(C2C(C#N)=C(N)SC(N)=C2C#N)cc1OC	CYP2C19 inh 54.2, CYP2C9 inh 91.4
O=C(Nc1ccccc1C(F)(F)F)c1cccnc1	none
O=C(CS(=O)(=O)c1ccccc1)c1ccc2c(c1)OCCO2	CYP2C19 inh 70.3
CCOC(=O)c1cn(CC(=O)Nc2cccc(Cl)c2C)nn1	none (no result: Ecoli tolC)
CC(C)OC(=O)CCC1(C(=O)O)CCC(=O)NC1 (stereo not drawn)	none
COc1cccc(/C=N/NC(=O)CCc2c(C)n[nH]c2C)c1	none (no result: Ecoli tolC)
c1cnc(N2CC[N+]3(CCCC3)CC2)nc1	none
CCN1CCN(S(=O)(=O)c2cc(OC)ccc2OC)CC1	none
Cc1ccc2c(c1)cc(CN(Cc1ccc3c(c1)OCO3)C(=O)c1ccccc1)c1nnnn12	none (no result: Ecoli tolC)
O=C(Nc1ccccc1)c1ccc2nc(-c3ccco3)c(-c3ccco3)nc2c1	CYP2C19 inh 61, CYP2C9 inh 67
Cc1cccc(C)c1NC(=O)CSc1nnnn1-c1ccc(C(=O)O)cc1	none (no result: Ecoli tolC)
COCCCn1cc(C(=O)c2cc(OC)ccc2OCC(=O)Nc2cc(C)on2)cc(C#N)c1=O	CYP2C19 inh 50, CYP2C9 inh 57 (no result: Ecoli tolC)
Clc1ccc(CSc2snnc2-c2ccccc2)cc1	none (no result: Ecoli tolC)
COc1ccc(NC(=O)C2Cc3ccccc3C(=O)O2)cc1 (stereo not drawn)	none (no result: E coli WT exp, CYP2C19 inh, CYP2C19 activ, CYP2C9 inh, CYP2C9 act)
O=C(/C=C/c1ccccc1)N1CCN(CC(O)COc2ccccc2)CC1 (stereo not drawn)	none (no result: Ecoli tolC)
COc1cccc(NC(=O)c2ccncc2)c1	none
Nc1nc(SCC(=O)Nc2cc(-c3ccccc3)nn2-c2ccccc2)n[nH]1	CYP2C19 inh 93.6, CYP2C9 inh 60.5 (no result: Ecoli tolC)
O=C(NCc1cccnc1)c1c(F)c(F)c(F)c(F)c1F	CYP2C19 inh 81
CS(=O)(=O)N(CC(=O)Nc1ccc2c(c1)OCCO2)c1ccc2c(c1)OCO2	CYP2C19 inh 88, CYP2C9 inh 58
CN1CCN(C2=C(Cl)C(=O)N(c3ccc(Cl)cc3)C2=O)CC1	CYP2C19 inh 87.7, CYP2C9 inh 56.2
CC(C)[C@H](NC(=O)c1ccccc1)C(=O)OCC(=O)N1CCc2ccccc2C1	none (no result: Ecoli tolC)
O=C(CCc1ccc(S(=O)(=O)NCc2ccccc2)cc1)N1CCN(Cc2ccc3c(c2)OCO3)CC1	CYP2C9 inh 64.8 (no result: Ecoli tolC)
COc1ccc(Nc2nc(N)nc(CN3CCOCC3)n2)cc1	none
Cc1ccc(S(=O)(=O)NCC(=O)N(CC(=O)NC2CCCC2)c2ccc3c(c2)OCCO3)cc1	CYP2C9 inh 61
CCOC(=O)CC(=O)CSC1=C(C#N)C(c2ccccc2OC)CC(=O)N1 (stereo not drawn)	CYP2C19 inh 62, CYP2C9 inh 63
Cc1ccc(-c2cc(C(F)F)n3ncc(C(=O)NCc4ccco4)c3n2)cc1	none
CCOc1ccc(C2N(c3ccc(F)cc3)C(=O)C3CCCN32)cc1 (stereo not drawn)	CYP2C19 inh 83.4, CYP2C9 inh 82.7
CC(C)Cc1nc(N2CCCCC2)c(C#N)c2c1CCC2	none
